According to ChEMBL document CHEMBL1130343, “Folate-based inhibitors of thymidylate synthase: synthesis and antitumor activity of gamma-linked sterically hindered dipeptide analogues of 2-desamino-2-methyl-N10-propargyl-5,8-dideazafolic acid (ICI 198583)” (J Med Chem, 1997):

Experiments:
[1] = organism: Mus musculus; assay: Compound was tested for inhibition of L1210 cell growth in mouse.; assay type: functional, organism-based
[2] = system: WIL2; assay: Compound was tested for inhibition of human W1L2 cell growth.; assay type: functional, cell-based
[3] = organism: Mus musculus; assay: Compound was tested for inhibition of L1210:R D1694 cell growth in mouse.; assay type: functional, organism-based; conditions: L1210 (RD1694)
[4] = target: Thymidylate synthase (Mus musculus, UniProt P07607); assay: Inhibition of Thymidylate Synthase(TS) from mouse L1210 cells; assay type: cell-based; conditions: read-out: Ki app
[5] = organism: Mus musculus; assay: Compound was tested for inhibition of L1210:1565 cell growth in mouse.; assay type: functional, organism-based
Method in brief: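 Growth inhibition measured in L1210:1565, a mouse L1210 mutant line with an impaired reduced folate/MTX transport carrier. The line was selected for resistance to CI-920, an RFC-transported agent, and is cross-resistant to MTX. Result expressed as IC50.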

Thymidylate synthase, sequence (P07607 whole entry): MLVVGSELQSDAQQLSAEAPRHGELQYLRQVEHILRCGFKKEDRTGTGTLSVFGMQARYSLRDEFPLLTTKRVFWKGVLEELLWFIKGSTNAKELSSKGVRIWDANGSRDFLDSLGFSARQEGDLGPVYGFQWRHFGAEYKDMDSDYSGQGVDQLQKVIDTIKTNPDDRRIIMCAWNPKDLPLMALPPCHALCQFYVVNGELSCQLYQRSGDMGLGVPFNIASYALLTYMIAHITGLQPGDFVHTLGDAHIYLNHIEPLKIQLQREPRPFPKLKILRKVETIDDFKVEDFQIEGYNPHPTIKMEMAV

## C#CCN(Cc1ccc2nc(C)nc(O)c2c1)c1ccc(C(=O)N[C@@H](CCC(=O)NC(C)(C)C(=O)O)C(=O)O)cc1
[1]
  IC50: 2500 nM
[2]
  IC50: 310 nM
[3]
  IC50: 7100 nM
[4]
  Ki: 42 nM
[5]
  IC50: 70000 nM
